Compounds with a hit are over-represented: about 5.7% of the library has one in this group of screens.
T cruzi inh: inhibitors of intracellular T. cruzi growth, primary screen, luminescence, NIH3T3 host cells; T. cruzi beta-gal in NIH3T3, 90 h; inhibition, % (no concentration beside the values); hit rate 1.4% among 300,000; AID 1885, 2009;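 active = mean inhibition across valid replicates above about 55%, limit read from the data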;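 note: signal also drops with host cell toxicity which is not excluded here; 0% = plate median of DMSO wells and 100% = zero luminescence signal; higher percent means less beta-gal luminescence so fewer parasites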
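System – NIH/3T3 host cells with β-galactosidase reporter T. cruzi · Doses – single 50 nL compound addition per well in DMSO · Reagent – 5000 T. cruzi trypomastigotes/well · Medium – Low-serum DMEM with 2% FBS · Timing – ≥90 h infection period, 3 h prior cell attachment · Evaluation – parasite load inhibition, % · Technique – GalScreen luminescence, 60 min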
Mdm2 MdmX PPI: inhibitors of human Mdm2-MdmX association, primary screen, cell-based, luminescence, split luciferase, SaOS-2, uHTS; Protein Mdm4 (Homo sapiens) + E3 ubiquitin-protein ligase Mdm2 (Homo sapiens), …; SaOS-2 split-luciferase Mdm2/MdmX complementation; inhibition, % at 8 µM; hit rate 3% among 330,000;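 active = inhibition of at least 50% at 8 µM in the primary screen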
Target sequence (O15151 whole entry, looked up): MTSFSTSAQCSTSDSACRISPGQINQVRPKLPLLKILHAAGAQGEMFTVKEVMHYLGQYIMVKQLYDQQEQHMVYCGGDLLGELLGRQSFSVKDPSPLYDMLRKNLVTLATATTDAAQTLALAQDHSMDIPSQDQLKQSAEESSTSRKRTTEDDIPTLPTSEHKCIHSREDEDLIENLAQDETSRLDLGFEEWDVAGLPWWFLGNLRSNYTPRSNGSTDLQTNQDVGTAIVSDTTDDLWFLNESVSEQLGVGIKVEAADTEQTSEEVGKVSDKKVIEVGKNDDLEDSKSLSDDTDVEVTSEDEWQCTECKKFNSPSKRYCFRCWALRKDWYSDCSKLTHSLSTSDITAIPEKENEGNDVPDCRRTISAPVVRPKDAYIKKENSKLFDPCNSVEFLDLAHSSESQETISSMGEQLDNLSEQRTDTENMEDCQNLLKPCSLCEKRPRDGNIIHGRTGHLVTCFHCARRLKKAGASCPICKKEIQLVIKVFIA
Target sequence (Q00987 whole entry, looked up): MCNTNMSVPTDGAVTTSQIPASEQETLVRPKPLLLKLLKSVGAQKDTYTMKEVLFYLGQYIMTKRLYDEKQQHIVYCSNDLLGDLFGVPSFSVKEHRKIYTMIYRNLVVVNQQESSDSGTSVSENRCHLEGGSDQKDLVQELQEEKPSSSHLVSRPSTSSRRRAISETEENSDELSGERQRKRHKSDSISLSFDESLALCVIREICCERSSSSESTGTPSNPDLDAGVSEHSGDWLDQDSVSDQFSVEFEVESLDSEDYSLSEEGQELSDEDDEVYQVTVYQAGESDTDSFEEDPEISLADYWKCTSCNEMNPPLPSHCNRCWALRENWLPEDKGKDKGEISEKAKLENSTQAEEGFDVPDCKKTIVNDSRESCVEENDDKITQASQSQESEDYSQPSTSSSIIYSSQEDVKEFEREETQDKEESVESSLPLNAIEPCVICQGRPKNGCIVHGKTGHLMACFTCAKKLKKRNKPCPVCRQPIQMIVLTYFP
Calb FLC: C. albicans growth inhibition with fluconazole, primary screen, CaCi-2 strain, Alamar Blue fluorescence | C. albicans CaCi-2 + fluconazole, 48 h | growth inhibition, % (no concentration beside the values) | hit rate 0.57% among 300,000 | AID 1979, 2009;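 active = growth inhibition above about 58% in most replicates, limit read from the data, passing the limit was not always enough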;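 note: all wells also contain fluconazole at 8 µg/ml as a sub-toxic cotreatment; 0% = median of DMSO wells and 100% = median of geldanamycin control wells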
SKKanGAS inh: S. pyogenes SKKanGAS growth inhibitors in kanamycin, primary screen, streptokinase expression inhibitor project, SKKanGAS strain, BacTiter-Glo luminescence | hit rate 1.3% among 300,000 | AID 1662, 2009 | inhibition, % at 7.5 µM | 6 h;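 active = mean replicate score, as percent of positive control median, at least 50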;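 note: strain carries kanamycin resistance gene driven by streptokinase promoter and grows in 40 µg/ml kanamycin; loss of luminescence reflects streptokinase promoter inhibition or plain growth inhibition; 0% = median of DMSO wells and 100% = positive control at its reference dose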
Beta apoptosis: inhibitors of cytokine-induced beta cell apoptosis, primary screen, luminescence; INS-1E cytokine-induced death, ATP luminescence, 48 h; percent of positive-control rescue, neutral wells zero; protection from apoptosis, % (no concentration beside the values); hit rate 0.8% among 300,000; AID 435005, 2010;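 active = Every replicate reaches about 75%, or at least half do and their mean reaches it too, limit read from the data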;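 note: 0% = cytokine-treated negative control wells and 100% = positive control rescue; higher means more ATP so stronger rescue from cytokine killing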
CSC inhib: cancer stem cell viability inhibitors, primary screen, luminescence. inhibition, % at 7.5 µM. cancer stem cell-like cells viability. hit rate 1.1% among 300,000. AID 2717, 2010; in the data active = inhibition above about 75%; tested in HMLE shEcad cells
Mdm2-MdmX conf: Mdm2-MdmX complex disruptors, retested hits, confirmation, luminescence, single concentration; hit rate 55% among 10,000; inhibition, % at 8 µM; Mdm2-MdmX binding, luminescent assay; shares compounds with Mdm2 MdmX PPI; in the data active = inhibition above about 40%
Full FLuc ctr: full-length luciferase signal inhibition, confirmation, counter-screen for Mdm2/MdmX interaction inhibitor project, cell-based, single concentration, SaOS-2; SaOS-2 full-length luciferase counterscreen, luminescence; shares compounds with Mdm2 MdmX PPI; inhibition, % at 8 µM; hit rate 77% among 6,200; AID 504607, 2011;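 active = mean inhibition at 8 µM reaching about 37%, which flags the compound as non-specific, limit read from the data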;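 note: p53-null SaOS-2 cells with luciferase driven by a doxycycline-inducible promoter; compound on cells about two nights before reading with doxycycline added after day one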
An asterisk follows results filed as active; ? = inconclusive; . = no result shown.

SMILES	T cruzi inh	Mdm2 MdmX PPI	Calb FLC	SKKanGAS inh	Beta apoptosis	CSC inhib	Mdm2-MdmX conf	others
O=C(c1ccc([N+](=O)[O-])o1)N1CCN(c2nc3c(Cl)cccc3s2)CC1	59*	56*	9	9	.	-6	43*	Full FLuc ctr=65*
Cc1ccc2c(c1)-n1c(nc3ccc(C)cc3c1=O)C(Cc1ccccc1)NC2=O (stereo not drawn)	.	-4	.	.	-1	.	.
O=C(Nc1ncnc2c1C(c1ccccc1)c1c(ccc3ccccc13)O2)c1ccccc1 (stereo not drawn)	.	65*	.	.	82*	.	52*	Full FLuc ctr=45*
N#CC(C#N)=C(Nc1ccc(F)cc1)SCc1cccc(F)c1	-34	90*	28	11	102*	58	92*	Full FLuc ctr=23
O=C(Nc1ccc(Cl)c(S(=O)(=O)N2CCOCC2)c1)c1n[nH]c(=O)c2ccccc12	.	60*	.	.	-3	.	-13
COc1cc(NC(=O)c2c(-c3ccccc3Cl)noc2C)c2ncccc2c1	28	24	6	3	15	46	.
CCC1Oc2ccccc2N(CC(=O)NCCC2=CCCCC2)C1=O (stereo not drawn)	-7	60*	8	0	2	10	9
O=C(c1ccccc1Cc1ccccc1)N1CCN(S(=O)(=O)c2ccccc2[N+](=O)[O-])CC1	5	23	10	-8	5	-8	.
O=C1c2ccc3c4c(ccc(c24)C(=O)N1c1cccc(O)c1)C(=O)N(c1cccc(O)c1)C3=O	10	65*	-7	65*	118*	12	47*	Full FLuc ctr=1
Cc1ccc(O)c(C(=O)/C=C/c2ccc3c(c2)OCCO3)c1	-8	52*	9	-8	1	26	24
CC1CCN(S(=O)(=O)c2ccc(C(=O)Nc3nnc(-c4ccco4)o3)cc2)CC1	-19	54*	21	?	9	17	48*	Full FLuc ctr=34
O=C(Nc1ccccc1N1CCN(C(=O)c2ccccc2)CC1)c1ccc(Br)o1	46	49	-1	17	17	10	.
CCc1ccc(NCc2ccc(OC)c(Cn3ccnc3)c2)cc1	47	2	-2	-7	28	16	.
CC(=O)OC(C)(C)/C=C/C(=O)[C@](C)(O)C1[C@H](O)C[C@@]2(C)C3CC=C4C(C=C(O[C@@H]5O[C@H](CO)[C@@H](O)[C@H](O)[C@H]5O)C(=O)C4(C)C)[C@]3(C)C(=O)C[C@]12C (stereo partly drawn)	.	96*	.	.	34	10	-8
Cc1ccc(-c2csc(NC(=O)C3=COCCO3)n2)cc1	-6	-175	-4	-4	0	4	.
Cc1[nH]c2ccc(-c3nnc(SCC(=O)c4ccccc4F)o3)cc2c1C	30	37	5	16	-4	15	.
COc1cc(Nc2c3c(nc4ccccc24)CCCC3)cc(OC)c1OC	41	68*	3	1	-6	-4	64*	Full FLuc ctr=76*
Cc1ccc(/C=C/C(=O)Nc2ccc([N+](=O)[O-])cc2)o1	30	11	-3	2	-13	43	.
CCOC(=O)c1cn(C2CC2)c2c(F)c(F)c(F)cc2c1=O	25	-10	-6	-20	-2	.	.
O=C(c1ccc([N+](=O)[O-])cc1[N+](=O)[O-])N1CCCC1	26	6	4	2	-10	-4	.
COC(=O)Cn1c(=O)n(CCc2ccccc2)c(=O)c2c3c(sc21)CCCC3	46	11	?	-6	0	-1	.
O=C(CSc1nc(C(F)(F)F)cc(=O)[nH]1)N1CCCC1	0	2	-6	-16	-6	.	.
Cc1cccc(C(=O)O/N=C(\N)c2ccc(Cl)cc2)c1	3	51*	10	-3	-1	-15	-13
C/C(=N\OC(=O)c1c(-c2ccccc2Cl)noc1C)c1ccncc1	-4	-36	-37	-3	-11	-14	.
C/C(=N\NC(=O)c1ccccn1)c1ccc(Cl)cc1	0	-51	3	6	4	0	.
SMILES	T cruzi inh	Mdm2 MdmX PPI	Calb FLC	SKKanGAS inh	Beta apoptosis	CSC inhib	Mdm2-MdmX conf	others
Nc1ccc(C(=O)O)cc1[N+](=O)[O-]	-14	-12	0	-5	-6	-11	.
Cc1cc(C(=O)NCCN2CCN(c3cccc(Cl)c3)CC2)n(-c2ccccc2)n1	.	53*	.	.	.	58	59*	Full FLuc ctr=62*
CC(/C=C1\SC(=S)N(CC(=O)O)C1=O)=C\c1ccccc1	-2	-18	-2	4	-6	0	.
COc1ccc2[nH]c3c4c(ccc3c2c1)C(=O)C=CC4=O	.	75*	.	.	.	.	80*	Full FLuc ctr=2
COc1ccc(-n2c(Cc3ccccc3)nnc2SCc2ccc([N+](=O)[O-])cc2)cc1	13	5	34	2	2	17	.
CCCCN(C1CCS(=O)(=O)C1)S(=O)(=O)c1ccc(OC)c(OC)c1 (stereo not drawn)	-7	-1	5	15	-5	-5	.
O=C1NC(=S)N/C1=C/c1cc2c(cc1[N+](=O)[O-])OCO2	-18	55*	0	-4	-9	7	29
O=C(CN1C(=O)S/C(=C\c2ccc(-c3cc(C(=O)O)ccc3Cl)o2)C1=O)Nc1ccc2c(c1)OCO2	.	-8	12	.	-1	-14	.
O=C(c1ccccc1)c1ccc(Cn2cc(CCCO)nn2)cc1	-30	22	-7	-4	21	-9	.
COc1ccc(Sc2ccccc2CN(C)C)cc1OC	1	1	3	0	-16	.	.
Cc1ccc(C)c(SCC(=O)Nc2ccc(C)c(S(=O)(=O)N3CCOCC3)c2)c1	.	8	.	.	-16	.	.
COC(=O)[C@@H](NCc1cccc(CN([C@H](C(=O)OC)C(C)C)S(C)(=O)=O)c1)C(C)C	2	16	-1	1	0	11	.
COc1ccc2cc(C)c3nnc(SCC(=O)Nc4nc(-c5ccc(F)cc5)cs4)n3c2c1	9	86*	-1	9	-7	17	25
O/N=C/c1ccc(-c2cc(Cl)ccc2Cl)o1	10	57*	-2	-12	0	19	42*	Full FLuc ctr=53*

Bioassay records (PubChem BioAssay)
